From ChEMBL document CHEMBL1123779, “Modifications of primaquine as antimalarials. 4. 5-Alkoxy derivatives of primaquine” (J Med Chem, 1987)

Tests used:
Plasmodium cynomolgi [1] = assay: Cures in Plasmodium cynomolgi infected Rhesus monkeys (Macaca mulatta) on 1 mg/kg/day after 7 days; cured 1 of 1; assay type: functional
Plasmodium cynomolgi [2] = assay: Cures in Plasmodium cynomolgi infected Rhesus monkeys (Macaca mulatta) on 0.316 mg/kg/day after 7 days; cured 0 of 1; assay type: functional
Plasmodium berghei [3] = assay: Blood schizonticidal activity in trophozoite-induced Plasmodium berghei infected mice (Mus musculus) at 40 mg/kg; numbers cured; assay type: functional
Outline: (§1)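 Run at the Rane Laboratory with blood-induced P. berghei infections in mice, five animals per group. A cure is a mouse surviving to 60 days postinfection. Deaths before day 6 are recorded separately as toxic deaths. Activity is scored from the increase in mean survival time over untreated controls, and counts as active when treated MST is more than twice control MST.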

Mus musculus [4] = assay: Suppressive blood schizonticidal antimalarial activity evaluated in the trophozoite-induced Plasmodium berghei infection in mice (Mus musculus) at a dose 10 mg/kg given as no. of cures; assay type: functional; outline: as §1
Mus musculus [5] = assay: Suppressive blood schizonticidal antimalarial activity evaluated in the trophozoite-induced Plasmodium berghei infection in mice (Mus musculus) at a dose 80 mg/kg given as no. of cures; assay type: functional; outline: as §1
Mus musculus [6] = assay: Suppressive blood schizonticidal antimalarial activity evaluated in the trophozoite-induced Plasmodium berghei infection in mice (Mus musculus) at a dose 160 mg/kg given as no. of cures; assay type: functional; outline: as §1
Plasmodium berghei [7] = assay: Suppressive blood schizonticidal antimalarial activity evaluated in the trophozoite-induced Plasmodium berghei infection in mice (Mus musculus) at a dose 640 mg/kg given as number of toxic deaths; assay type: toxicity, organism-based; set-up: dose 640 mg/kg; details: in vivo
Outline: (§2)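 Rane Laboratory mouse test with blood-induced P. berghei infection, five mice per group. Toxic deaths are deaths occurring before the 6th day postinfection.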

Mus musculus [8] = assay: Suppressive blood schizonticidal antimalarial activity evaluated in the trophozoite-induced Plasmodium berghei infection in mice (Mus musculus) at a dose 2.5 mg/kg; assay type: functional
Outline: (§3)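 Run at the Rane Laboratory in mice infected with blood-induced P. berghei, five animals per group. Activity is the increase in mean survival time over untreated infected controls. A compound counts as active when treated-group MST is more than twice the control MST. Cures are mice surviving at 60 days postinfection.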

Mus musculus [9] = assay: Suppressive blood schizonticidal antimalarial activity evaluated in the trophozoite-induced Plasmodium berghei infection in mice (Mus musculus) at a dose 320 mg/kg; assay type: functional; outline: as §3
Mus musculus [10] = assay: Suppressive blood schizonticidal antimalarial activity evaluated in the trophozoite-induced Plasmodium berghei infection in mice (Mus musculus) at a dose 5 mg/kg; assay type: functional; set-up: unit not given beside the values; outline: as §3
Mus musculus [11] = assay: Suppressive blood schizonticidal antimalarial activity evaluated in the trophozoite-induced Plasmodium berghei infection in mice (Mus musculus) at a dose 20 mg/kg given as no. of cures; assay type: functional; outline: as §1
Plasmodium cynomolgi [12] = assay: Cures in Plasmodium cynomolgi infected Rhesus monkeys (Macaca mulatta) on 10.0 mg/kg/day after 7 days; assay type: functional, organism-based
Mus musculus [13] = assay: Suppressive blood schizonticidal antimalarial activity evaluated in the trophozoite-induced Plasmodium berghei infection in mice (Mus musculus) at a dose 160 mg/kg given as no. of toxic deaths; assay type: functional; outline: as §2
Mus musculus [14] = assay: Suppressive blood schizonticidal antimalarial activity evaluated in the trophozoite-induced Plasmodium berghei infection in mice (Mus musculus) at a dose 320 mg/kg given as no. of toxic deaths; assay type: functional; outline: as §2
Mus musculus [15] = assay: Suppressive blood schizonticidal antimalarial activity evaluated in the trophozoite-induced Plasmodium berghei infection in mice (Mus musculus) at a dose 10 mg/kg; assay type: functional; outline: as §3
Plasmodium berghei [16] = assay: Blood schizonticidal antimalarial activity in the trophozoite-induced Plasmodium berghei infection in mice (Mus musculus) at 20 mg/kg; assay type: functional; set-up: unit not given beside the values; outline: as §3
Mus musculus [17] = assay: Suppressive blood schizonticidal antimalarial activity evaluated in the trophozoite-induced Plasmodium berghei infection in mice (Mus musculus) at a dose 80 mg/kg; assay type: functional; set-up: unit not given beside the values; outline: as §3
Mus musculus [18] = assay: Suppressive blood schizonticidal antimalarial activity evaluated in the trophozoite-induced Plasmodium berghei infection in mice (Mus musculus) at a dose 40 mg/kg; assay type: functional; set-up: unit not given beside the values; outline: as §3
Plasmodium cynomolgi [19] = assay: Radical curative antimalarial activity against Plasmodium cynomolgi in Rhesus monkeys (Macaca mulatta) at 1 mg/kg/day over 7 days; cured 1 of 2; assay type: functional
Plasmodium cynomolgi [20] = assay: Cures in Plasmodium cynomolgi infected Rhesus monkeys (Macaca mulatta) on 0.316 mg/kg/day after 7 days; cured 0 of 2; assay type: functional
Plasmodium cynomolgi [21] = assay: Cures in Plasmodium cynomolgi infected Rhesus monkeys (Macaca mulatta) on 0.1 mg/kg/day after 7 days (x7); cured 0 of 2; assay type: functional
Plasmodium cynomolgi [22] = assay: Cures in Plasmodium cynomolgi infected Rhesus monkeys (Macaca mulatta) on 10.0 mg/kg/day after 7 days; cured 1 of 1; assay type: functional
Plasmodium cynomolgi [23] = assay: Cures in Plasmodium cynomolgi infected Rhesus monkeys (Macaca mulatta) on 0.1 mg/kg/day after 7 days; cured 0 of 1; assay type: functional
Plasmodium cynomolgi [24] = assay: Cures in Plasmodium cynomolgi infected Rhesus monkeys (Macaca mulatta) on 1 mg/kg/day after 7 days; cured 2 of 2; assay type: functional
Plasmodium cynomolgi [25] = assay: Cures in Plasmodium cynomolgi infected Rhesus monkeys (Macaca mulatta) on 0.316 mg/kg/day after 7 days; cures 2 of 2; assay type: functional
Mus musculus [26] = assay: Suppressive blood schizonticidal antimalarial activity evaluated in the trophozoite-induced Plasmodium berghei infection in mice (Mus musculus) at a dose 80 mg/kg given as no. of toxic deaths; assay type: functional; outline: as §2
Mus musculus [27] = assay: Suppressive blood schizonticidal antimalarial activity evaluated in the trophozoite-induced Plasmodium berghei infection in mice (Mus musculus) at a dose 160 mg/kg; assay type: functional; outline: as §3
Plasmodium cynomolgi [28] = assay: Cures in Plasmodium cynomolgi infected Rhesus monkeys (Macaca mulatta) on 1 mg/kg/day after 7 days; cured 0 of 1; assay type: functional

Row | Structure (SMILES) | Cures/no. of animals (Plasmodium cynomolgi [1]) | Cures/no. of animals (Plasmodium cynomolgi [2]) | Cures (Plasmodium berghei [3]) | Cures (Mus musculus [5]) | Toxic deaths (Plasmodium berghei [7]) | Delta MST (Mus musculus [8]) | Delta MST (Mus musculus [10]) | Cures (Mus musculus [11]) | Toxic deaths (Mus musculus [13]) | Toxic deaths (Mus musculus [14]) | Delta MST (Mus musculus [15]) | Delta MST (Plasmodium berghei [16]) | Delta MST (Mus musculus [18]) | Cures/no. of animals (Plasmodium cynomolgi [21]) | other results
1 | COc1cc(NC(C)CCCN)c2ncccc2c1OCC(F)(F)F (stereo not drawn) | 1 | 0 | – | – | – | – | – | – | – | – | – | – | – | – | –
2 | CCCCCCCCOc1c(OC)cc(NC(C)CCCN)c2nccc(C)c12 (stereo not drawn) | 1 | 0 | 5 | 5 | 2 | 7.8 | 12 | 5 | – | – | – | – | – | – | Cures (Mus musculus [4]): 5; Cures (Mus musculus [6]): 2; Delta MST (Mus musculus [9]): 0.4; Cures/no. of animals (Plasmodium cynomolgi [12]): Toxic
3 | CCCCC(C)Oc1c(OC)cc(NC(C)CCCN)c2ncc(C)cc12 (stereo not drawn) | 1 | – | 3 | 1 | 5 | – | – | 2 | 5 | 5 | 6.1 | – | – | – | –
4 | COc1cc(NC(C)CCCN)c2ncccc2c1 (stereo not drawn) [PRIMAQUINE] | – | – | – | – | 5 | – | – | – | 2 | 5 | – | 4 | 5 | 0 | Delta MST (Mus musculus [17]): 9.4; Cures/no. of animals (Plasmodium cynomolgi [19]): 1; Cures/no. of animals (Plasmodium cynomolgi [20]): 0
5 | COc1cc(NC(C)CCCN)c2nccc(C)c2c1OCC1CCCCC1 (stereo not drawn) | – | 0 | 3 | 1 | 5 | 9.2 | 7.8 | 4 | – | 4 | – | – | – | – | Cures (Mus musculus [4]): 1; Cures/no. of animals (Plasmodium cynomolgi [22]): 1; Cures/no. of animals (Plasmodium cynomolgi [23]): 0; Cures/no. of animals (Plasmodium cynomolgi [24]): 2
6 | COc1cc(NC(C)CCCN)c2nccc(C)c2c1OC1CCCC1 (stereo not drawn) | – | – | 2 | 1 | 5 | 6.1 | 6.9 | 1 | 5 | 5 | 6.9 | – | – | 0 | Cures/no. of animals (Plasmodium cynomolgi [25]): 2; Cures/no. of animals (Plasmodium cynomolgi [24]): 2; Cures/no. of animals (Plasmodium cynomolgi [12]): Toxic
7 | CCCCOc1c(OC)cc(NC(C)CCCN)c2nccc(C)c12 (stereo not drawn) | 1 | – | 3 | – | 5 | – | – | 5 | 5 | 5 | 11 | – | – | 0 | Cures/no. of animals (Plasmodium cynomolgi [25]): 2; Toxic deaths (Mus musculus [26]): 4
8 | COc1cc(NC(C)CCCN)c2nc(C)ccc2c1 (stereo not drawn) | – | – | – | – | 5 | – | – | – | – | 1 | – | 3.1 | 5.5 | – | Delta MST (Mus musculus [17]): 7.3; Delta MST (Mus musculus [27]): 8.3
9 | CCCC(CC)Oc1c(OC)cc(NC(C)CCCN)c2ncc(C)cc12 (stereo not drawn) | – | – | 1 | 1 | 5 | – | – | – | 4 | 5 | – | 5.3 | – | – | Cures/no. of animals (Plasmodium cynomolgi [28]): 0; Cures/no. of animals (Plasmodium cynomolgi [23]): 0
10 | CCOc1c(OC)cc(NC(C)CCCN)c2ncccc12 (stereo not drawn) | – | – | – | – | 5 | – | – | – | 3 | – | – | – | 0.3 | – | –
